Reference: ChEMBL document CHEMBL1140872, “Discovery of a potent and selective inhibitor for human carbonyl reductase 1 from propionate scanning applied to the macrolide zearalenone” (Bioorg Med Chem, 2009)

Experiments:
[1] = molecular target: T1, Carbonyl reductase [NADPH] 1 (Homo sapiens) (UniProt P16152); assay: Binding affinity to human recombinant carbonyl reductase 1 expressed in Escherichia coli assessed as thermal shift by differential scanning fluorimetry in absence of cofactor
T1 sequence (whole entry): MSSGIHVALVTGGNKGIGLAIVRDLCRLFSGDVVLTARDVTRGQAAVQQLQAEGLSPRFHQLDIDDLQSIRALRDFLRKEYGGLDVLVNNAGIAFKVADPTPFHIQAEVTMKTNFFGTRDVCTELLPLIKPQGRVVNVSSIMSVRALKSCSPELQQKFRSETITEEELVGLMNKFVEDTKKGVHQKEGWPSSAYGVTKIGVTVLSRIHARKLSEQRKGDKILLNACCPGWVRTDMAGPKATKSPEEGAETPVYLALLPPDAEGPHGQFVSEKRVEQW
Outline: (§1)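 Thermal-shift (DSF) binding assay with purified recombinant catalytic domains or proteins carrying an N- or C-terminal His6 tag or GST fusion. Purity was >95% by SDS/PAGE and identity was confirmed by MS. Protein was at 2 µM final in 10 mM HEPES pH 7.5 and 150 mM NaCl. Tm shift is reported, with 2 °C as the threshold for binding.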

[2] = molecular target: T2, Carbonyl reductase [NADPH] 3 (Homo sapiens) (UniProt O75828); assay: Binding affinity to human recombinant carbonyl reductase 3 expressed in Escherichia coli assessed as thermal shift by differential scanning fluorimetry in presence of NADP+; outline: as §1
T2 sequence (whole entry): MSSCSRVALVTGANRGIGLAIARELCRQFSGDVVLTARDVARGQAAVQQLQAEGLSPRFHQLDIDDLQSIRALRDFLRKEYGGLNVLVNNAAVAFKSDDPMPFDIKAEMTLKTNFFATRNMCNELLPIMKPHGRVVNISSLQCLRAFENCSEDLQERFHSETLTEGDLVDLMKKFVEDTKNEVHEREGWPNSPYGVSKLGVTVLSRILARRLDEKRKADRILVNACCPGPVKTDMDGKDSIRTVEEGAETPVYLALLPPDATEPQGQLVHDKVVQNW

[3] = molecular target: T2, Carbonyl reductase [NADPH] 3 (Homo sapiens); assay: Binding affinity to human recombinant carbonyl reductase 3 expressed in Escherichia coli assessed as thermal shift by differential scanning fluorimetry in absence of cofactor; outline: as §1
[4] = molecular target: T2, Carbonyl reductase [NADPH] 3 (Homo sapiens); assay: Binding affinity to human recombinant carbonyl reductase 3 expressed in Escherichia coli assessed as thermal shift by differential scanning fluorimetry in presence of NADPH; outline: as §1
[5] = molecular target: T1, Carbonyl reductase [NADPH] 1 (Homo sapiens); assay: Binding affinity to human recombinant carbonyl reductase 1 expressed in Escherichia coli assessed as thermal shift by differential scanning fluorimetry in presence of NADPH; outline: as §1
[6] = molecular target: T1, Carbonyl reductase [NADPH] 1 (Homo sapiens); assay: Binding affinity to human recombinant carbonyl reductase 1 expressed in Escherichia coli assessed as thermal shift by differential scanning fluorimetry in presence of NADP+; outline: as §1
[7] = molecular target: T3, Carbonyl reductase [NADPH] 1 (Homo sapiens, UniProt P16152); assay: Binding affinity to human recombinant carbonyl reductase 1 expressed in Escherichia coli assessed as NADPH oxidation using isatin as substrate
T3 sequence (P16152 whole entry): T1 sequence (whole entry)
Outline: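 Purified recombinant CBR1 (200 nM) and NADPH were added to compound in 50 mM sodium phosphate, pH 6.8, 1 mM MgCl2. NADPH oxidation was followed as the fluorescence decrease at 460 nm (excitation 355 nm). Rates came from linear regression after normalising to the fluorescence rise at injection. Compounds were titrated at two isatin levels, with no-protein background subtracted. Sigmoidal fit gave IC50, then Ki from the isatin concentration.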

[8] = molecular target: T1, Carbonyl reductase [NADPH] 1 (Homo sapiens); assay: Binding affinity to human recombinant carbonyl reductase 1 expressed in Escherichia coli assessed as NADPH oxidation at 200 uM relative to isatin
Outline: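 Substrate test used 200 nM purified CBR1 and 200 µM NADPH, injected onto compound at 200 µM in 50 mM sodium phosphate pH 6.8 with 1 mM MgCl2. NADPH oxidation was read as the fluorescence decrease at 460 nm (excitation 355 nm). Rate came from linear regression after normalizing to the fluorescence rise on injection. Run in triplicate and expressed as % of the isatin rate.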

Row | Compound | Tm [1] [°C] | Tm [2] [°C] | Tm [3] [°C] | Tm [4] [°C] | Tm [5] [°C] | Tm [6] [°C] | IC50 [7] [nM] | Ki [7] [nM] | Activity [8] [%]
1 | O=c1c(-c2ccc(O)cc2)coc2cc(O)cc(O)c12 | < 2 | < 2 | < 2 | < 2 | < 2 | < 2 | – | – | –
2 | Oc1cc(Cl)ccc1Oc1ccc(Cl)cc1Cl [TRICLOSAN] | < 2 | < 2 | < 2 | < 2 | < 2 | 3.4 | 400 | 60 | –
3 | COc1ccc(-c2coc3cc(O)cc(O)c3c2=O)cc1 [BIOCHANIN] | < 2 | < 2 | < 2 | < 2 | < 2 | 2.7 | 12700 | 2030 | 9.3
4 | COc1cc(O)c2c(c1)oc(=O)c1c3cc(O)c(O)cc3oc21 [WEDELOLACTONE] | 2 | < 2 | < 2 | < 2 | < 2 | 5.1 | 3780 | 600 | 5.8
5 | O=C1C[C@@H](c2ccc(O)cc2)Oc2cc(O)cc(O)c21 [NARINGENIN] | < 2 | < 2 | < 2 | < 2 | < 2 | 2.3 | 21500 | 3430 | 4.7
6 | O=c1c(O)c(-c2ccc(O)c(O)c2)oc2cc(O)cc(O)c12 | < 2 | < 2 | < 2 | < 2 | < 2 | < 2 | – | – | –
7 | O=c1cc(-c2ccccc2)oc2cc(O)cc(O)c12 [CHRYSIN] | < 2 | < 2 | < 2 | < 2 | < 2 | 4.6 | 670 | 110 | 16.3
